In ChEMBL document CHEMBL3286149, “Synthesis of rigidified eIF4E/eIF4G inhibitor-1 (4EGI-1) mimetic and their in vitro characterization as inhibitors of protein-protein interaction” (J Med Chem, 2014) one finds IC50 and Retention_time data, which are given here for 27 compounds.

SMILES strings stand for the structures. pIC50: −log10 of the molar value.

Data set [1] in a line: Antiproliferative activity against human CRL2351 cells assessed as inhibition of cell proliferation after 5 days by sulforhodamine B assay. It is filed as functional, cell-based. The conditions noted are these: 120 h. The procedure, abridged:
(§1)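 Adherent cells (CRL-2351 breast, CRL-2813 melanoma) in 96-well plates kept 5 days with compound at 0.54–20 μM. Fixed in cold 10% TCA at 4 °C overnight, stained 1 h at RT with 0.057% SRB in 1% acetic acid, unbound dye removed with 1% acetic acid, bound dye dissolved in 10 mM Tris pH 10, absorbance read at 510 nm. IC50 reported.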

The nature of data set [2]: Antiproliferative activity against human CRL2813 cells assessed as inhibition of cell proliferation after 5 days by sulforhodamine B assay. It is filed as functional, cell-based. The conditions noted are these: CRL2813, 120 h. The procedure, abridged: as §1
A general note: In SRB staining, fixed cells bind dye roughly in proportion to their protein.

The target in data set [3] is Eukaryotic translation initiation factor 4E (Homo sapiens, UniProt P06730). The data set is described as follows: Displacement of N-alpha-fluorescein tagged eIF4G-derived peptide from GST-DN26-eIF4E (unknown origin) by fluorescence polarization assay.
The nature of data set [4]: Retention time of the compound by RP-HPLC analysis. It is filed as physicochemical. The method, boiled down: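 C18 Xbridge column (4.6 mm × 100 mm), 1 mL/min, detection at 254 nm. Mobile phase A 0.1% v/v FA in water, B 0.1% v/v TFA in acetonitrile. Linear gradient usually 0–100% B over 26 min; some runs 50–100% B over 20 min or 30–100% B over 26 min.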

Sequence of Eukaryotic translation initiation factor 4E (P06730 whole entry): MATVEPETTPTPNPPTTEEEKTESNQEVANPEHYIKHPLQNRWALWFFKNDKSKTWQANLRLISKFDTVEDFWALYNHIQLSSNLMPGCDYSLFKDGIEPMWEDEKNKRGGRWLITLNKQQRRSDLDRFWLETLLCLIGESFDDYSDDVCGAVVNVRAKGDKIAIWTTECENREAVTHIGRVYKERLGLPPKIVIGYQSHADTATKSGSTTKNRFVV

Consider `O=C(O)/C(Cc1ccccc1[N+](=O)[O-])=N\Nc1nc(-c2ccc(Cl)c(Cl)c2)cs1`, for which the pIC50 (in general, the IC50 on a negative log10 scale, so that one unit is a factor of ten) is 4.94 in data set [1] and 4.82 in data set [2].
Take `O=C(O)/C(Cc1ccccc1[N+](=O)[O-])=N/Nc1nc2c(s1)CCc1cc(Cl)c(Cl)cc1-2`: the negative logarithm of the IC50 (pIC50) is 5.39 in data set [1], 4.67 in data set [3] and 5.42 in data set [2]. In data set [4], this compound showed a Retention_time of 8.37 min.
Taken in the same sequence, the figures for `O=C(O)/C(Cc1ccccc1[N+](=O)[O-])=N\Nc1nc2c(s1)CCc1cc(Cl)c(Cl)cc1-2` were under 4.70, 4.47, 4.92 and 10.79 min.
Regarding `O=C(O)/C(Cc1ccccc1[N+](=O)[O-])=N/Nc1nc2c(s1)CCc1c-2ccc(Cl)c1Cl`, the pIC50 was 5.36 in data set [1] and 5.44 in data set [2]. This compound showed a Retention_time in data set [4] of 8.69 min.
Taken in the same sequence, the figures for `O=C(O)/C(Cc1ccccc1[N+](=O)[O-])=N\Nc1nc2c(s1)CCc1c-2ccc(Cl)c1Cl` were 4.95, 4.97 and 11.39 min.
`O=C(O)/C(Cc1ccccc1[N+](=O)[O-])=N/Nc1nc2c(s1)COc1c-2ccc(Cl)c1Cl`: the pIC50 in data set [1] is 4.78; in data set [2], 5.24. Moreover, in data set [4], the Retention_time was 11.6 min.
Taken in the same sequence, the figures for `O=C(O)/C(Cc1ccccc1[N+](=O)[O-])=N\Nc1nc2c(s1)COc1c-2ccc(Cl)c1Cl` were under 4.70, 4.91 and 13.6 min.
As for `O=C(O)/C(Cc1ccccc1[N+](=O)[O-])=N/Nc1nc2c(s1)COc1cc(Cl)c(Cl)cc1-2`, the pIC50 in data set [1] was 5.28; in data set [2] it was 5.51. The Retention_time in data set [4] was found to be 12.77 min.
Taken in the same sequence, the figures for `O=C(O)/C(Cc1ccccc1[N+](=O)[O-])=N\Nc1nc2c(s1)COc1cc(Cl)c(Cl)cc1-2` were 4.81, 5.06 and 14.74 min.
Taken in the same sequence, the figures for `O=C(O)/C(Cc1ccccc1[N+](=O)[O-])=N/Nc1nc2c(s1)CSc1cc(Cl)c(Cl)cc1-2` were 4.75, 5.29 and 10.33 min.
In the case of `O=C(O)/C(Cc1ccccc1[N+](=O)[O-])=N\Nc1nc2c(s1)CSc1cc(Cl)c(Cl)cc1-2`, the pIC50 in data set [1] is 4.75; in data set [2] it was 4.98. In data set [4], the Retention_time is listed as 13.33 min.
Taken in the same sequence, the figures for `O=C(O)/C(Cc1ccccc1[N+](=O)[O-])=N/Nc1nc2c(s1)CSc1c-2ccc(Cl)c1Cl` were 5.04, 5.35 and 15.66 min.
Taken in the same sequence, the figures for `O=C(O)/C(Cc1ccccc1[N+](=O)[O-])=N\Nc1nc2c(s1)CSc1c-2ccc(Cl)c1Cl` were 4.78, 5.15 and 18.23 min.
Taken in the same sequence, the figures for `O=C(O)/C(Cc1ccccc1[N+](=O)[O-])=N/Nc1nc2c(s1)C[S+]([O-])c1cc(Cl)c(Cl)cc1-2` (stereo not drawn) were under 4.70, 5.12 and 9.82 min.
For `O=C(O)/C(Cc1ccccc1[N+](=O)[O-])=N\Nc1nc2c(s1)C[S+]([O-])c1cc(Cl)c(Cl)cc1-2` (stereo not drawn), the results for the pIC50 in data set [1] and in data set [2] were 4.99 and 5.39, respectively. In data set [4], this compound showed a Retention_time of 10.38 min.
Turning to `O=C(O)/C(Cc1ccccc1[N+](=O)[O-])=N/Nc1nc2c(s1)C[S+]([O-])c1c-2ccc(Cl)c1Cl` (stereo not drawn), the pIC50 is under 4.70 in data set [1] and 4.95 in data set [2]. For the same compound, the Retention_time in data set [4] stood at 8.74 min.
With `O=C(O)/C(Cc1ccccc1[N+](=O)[O-])=N\Nc1nc2c(s1)C[S+]([O-])c1c-2ccc(Cl)c1Cl` (stereo not drawn), the pIC50 is 4.70 in data set [1] and 4.94 in data set [2]. This compound gave a Retention_time in data set [4] of 10.12 min.
In data set [4], `O=C(O)/C(Cc1ccccc1[N+](=O)[O-])=N/Nc1nc2c(s1)CS(=O)(=O)c1c-2ccc(Cl)c1Cl` showed a Retention_time of 12.41 min.
Same read-out and setting: the figure for `O=C(O)/C(Cc1ccccc1[N+](=O)[O-])=N\Nc1nc2c(s1)CS(=O)(=O)c1c-2ccc(Cl)c1Cl` is 13.63 min.
Consider `O=C(O)/C(Cc1ccccc1[N+](=O)[O-])=N/Nc1nc2c(s1)CS(=O)(=O)c1cc(Cl)c(Cl)cc1-2`, for which the Retention_time in data set [4] is recorded as 11.48 min.
On the same count and under the same terms, under `O=C(O)/C(Cc1ccccc1[N+](=O)[O-])=N\Nc1nc2c(s1)CS(=O)(=O)c1cc(Cl)c(Cl)cc1-2` stands 12.41 min.
Regarding `COc1cc2c(cc1OC)-c1nc(N/N=C(\Cc3ccccc3[N+](=O)[O-])C(=O)O)sc1CC2`, the pIC50 in data set [1] was under 4.70; in data set [2], 4.92. For the same compound, the Retention_time in data set [4] was 10 min.
Taken in the same sequence, the figures for `COc1cc2c(cc1OC)-c1nc(N/N=C(/Cc3ccccc3[N+](=O)[O-])C(=O)O)sc1CC2` were under 4.70, under 4.70 and 11.22 min.
Regarding `COc1ccc2c(c1OC)OCc1sc(N/N=C(\Cc3ccccc3[N+](=O)[O-])C(=O)O)nc1-2`, the negative-log IC50 (pIC50) in data set [2] is under 4.70. Moreover, the Retention_time in data set [4] is recorded as 8.78 min.
On to `COc1ccc2c(c1OC)OCc1sc(N/N=C(/Cc3ccccc3[N+](=O)[O-])C(=O)O)nc1-2`, for which the Retention_time in data set [4] amounted to 10.38 min.
On to `COc1cc2c(cc1OC)-c1nc(N/N=C(\Cc3ccccc3[N+](=O)[O-])C(=O)O)sc1CO2`, for which the pIC50 in data set [2] was under 4.70. In data set [4], the Retention_time is listed as 9.07 min.
In data set [4], `COc1cc2c(cc1OC)-c1nc(N/N=C(/Cc3ccccc3[N+](=O)[O-])C(=O)O)sc1CO2` came in with a Retention_time of 10.9 min.
